Test [1] addresses T1, Reverse transcriptase (Human immunodeficiency virus 1, UniProt Q9WKE8). The test is described as follows: Inhibition of HIV1 LAI reverse transcriptase wild type in presence of 5 mM ATP by heteropolymeric DNA polymerase assay. In a few lines: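 Heteropolymeric DNA assay with 5 mM ATP added: immobilized 18-mer primer, 5′-A12-(GTCA)5 50-mer template, dATP/dGTP/dCTP/BrdUTP at 1.0 μM each, HEPES 50 mM pH 7.3, MgCl2 10 mM. RT 30–100 pM, incubated at 33°C for 180 min. NaOH strand separation, then anti-BrdU-AP detection at 405 nm. IC50 fitted from seven inhibitor concentrations; two to four runs in duplicate.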

For test [2], the target named is T1, Reverse transcriptase. The experiment in a line: Inhibition of HIV1 pNL4-3 reverse transcriptase wild type pNL4-3 by heteropolymeric DNA polymerase assay. In a few lines:
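Heteropolymeric assay without ATP: plate-bound 18-mer DNA primer (~110 nM) with 50-mer 5′-A12-(GTCA)5 template (190 nM). dATP, dGTP, dCTP and BrdUTP at 1.0 μM each, in HEPES 50 mM pH 7.3, MgCl2 10 mM. RT 30–100 pM, 33°C for 180 min, then NaOH dehybridization and anti-BrdU-AP tracer read at 405 nm. IC50 from seven triphosphate concentrations; two to four runs in duplicate.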

Each structure is given as a SMILES string.

A word on the IC50: it is the point on the concentration scale where inhibition reaches its midpoint. For the compound `Nc1nc2c(c(=O)[nH]1)NCN2[C@H]1C=C[C@@H](COP(=O)(O)OP(=O)(O)OP(=O)(O)O)C1` [Carbovir-Triphosphate], the IC50 was found to be 0.9 µM in test [1] and 1.2 µM in test [2].
Take `C[C@@H](Cn1cnc2c(N)ncnc21)OCP(=O)(O)OP(=O)(O)OP(=O)(O)O` [Tenofovir diphospahte]: the IC50 in test [1] was 1.3 µM; in test [2], 1.2 µM.

These data come from BindingDB's records for doi:10.1128/aac.00119-07 (Emory University, 2007).
